Source: PubChem
Only some compounds are listed: those with a hit (about 2.3% of all), similar ones and a draw of the others.
PDI inh = inhibitors of human PDI, primary screen, biochemical, turbidity, single point, plate reader; Protein disulfide-isomerase (Homo sapiens), P07237; PDI insulin aggregation turbidity, A650, 90 min; inhibition, % at 10 µM; 0.052% of 350,000 active;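 active means mean inhibition across replicates of 30% or more, whatever share of single replicates reach that level; inconclusive means mean inhibition below 30% while every single replicate reaches 30%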
Target sequence (P07237 whole entry, looked up): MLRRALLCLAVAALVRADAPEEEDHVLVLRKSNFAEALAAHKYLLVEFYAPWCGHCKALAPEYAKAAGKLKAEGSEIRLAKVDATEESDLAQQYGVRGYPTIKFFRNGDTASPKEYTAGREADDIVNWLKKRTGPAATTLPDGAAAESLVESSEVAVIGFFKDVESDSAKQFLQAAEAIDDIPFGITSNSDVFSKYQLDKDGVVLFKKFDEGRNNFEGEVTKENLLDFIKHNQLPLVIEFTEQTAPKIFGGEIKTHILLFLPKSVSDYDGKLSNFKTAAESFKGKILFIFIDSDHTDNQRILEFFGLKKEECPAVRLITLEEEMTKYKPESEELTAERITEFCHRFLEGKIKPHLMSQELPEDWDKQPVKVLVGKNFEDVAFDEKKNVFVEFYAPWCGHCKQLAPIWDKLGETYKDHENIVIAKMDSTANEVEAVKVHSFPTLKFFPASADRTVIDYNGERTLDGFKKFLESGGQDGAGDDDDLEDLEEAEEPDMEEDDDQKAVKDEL
ERp5 block = inhibitors of ERp5-driven insulin aggregation, primary screen, biochemical, turbidity, absorbance 650 nm, single point; Protein disulfide-isomerase A6 (Homo sapiens), Q15084; 90 min; inhibition, % at 9.99 µM; 0.05% of 350,000 active;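 active means mean replicate inhibition above about 25%, with every replicate also reaching it, limit read from the data, passing the limit was not always enough; inconclusive means only one of those two criteria met; inactive means neither criterion met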
Cneo AK release = Cryptococcus neoformans cell lysis inducers, primary screen, AK release luminescence, single concentration. C. neoformans lysis, adenylate kinase release luminescence, 4 h; normalised: neutral wells 0, clomiphene wells 100. lysis activity, % at 15 µM. 0.2% of 360,000 active. AID 651654, 2012;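 active means mean lysis activity across replicates of at least 80%, whatever share of replicates individually reach that level; inactive means mean lysis activity below 80%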
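Test system: log-phase Cryptococcus neoformans yeast cells; Quantity: yeast cell density of 5 × 10^6 cells/mL; Buffer or medium: YPD; Doses: single compound concentration per well; Timing: 4 h at 37 °C static, read 1 h later; Measured by: AK luminescence; Read-out basis: lysis from increased AK signal; Control set: Clomiphene as positive control.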
DENV2 CPE = inhibitors of DENV2 cytopathic effect, primary screen, cell-based, plate reader, single concentration | CPE inhibition, % at 9.99 µM | DENV2-infected cells, cytopathic effect rescue | AID 651640, 2012 | 1.7% of 350,000 active; in the data active means CPE inhibition above about 20%, passing the limit was not always enough; inconclusive means no clear call, values can overlap the other calls; tested in BHK-21 cells;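 further: 0% = median of neutral control wells and 100% = median of positive control wells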
Statin myotox sup = suppressors of statin myotoxicity in C2C12 myotubes, primary screen, cell-based, single point, plate reader | C2C12 myotubes + simvastatin, ATP luminescence, 48 h; scaled: DMSO 0, geranylgeraniol control 100 | rescue of ATP level, % at 7.49 µM | 0.78% of 330,000 active | AID 602340, 2012;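 active means mean ATP rescue above about 67%, or every replicate alone reaching that limit, limit read from the data, passing the limit was not always enough; inconclusive means no clear call, values can overlap the other calls; inactive means mean under the limit and some replicate under it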;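 further: myotubes were challenged with 10 µM simvastatin during compound exposure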
F508del corr = F508del CFTR correction, initial screen, CFBE line, single point. 0.36% of 350,000 active. activity (quench increase), % at 7.58 µM. CFBE cells, YFP halide quenching; stimulated with forskolin plus potentiator P3; % fluorescence drop versus neutral controls;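 active means mean added fluorescence quench of at least 8% versus neutral control, with both replicates also reaching 8%; inconclusive means only one of the mean or replicate conditions met; inactive means mean below 8% and not both replicates reaching 8%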;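 further: cells transiently co-express mutant CFTR-F508del with the halide-sensitive YFP; corrector assay measuring rescue of mutant channel to the surface after 24 h compound exposure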
* marks the source's active call; other numbers are inactive results; ? = inconclusive; nt = no result shown; ! = not confirmed by another sample.

SMILES	PDI inh	ERp5 block	Cneo AK release	DENV2 CPE	Statin myotox sup	F508del corr
CCCNC(=O)Nc1ccc2c(c1)C(=O)N(C)C[C@H](OC)[C@@H](C)CN(S(C)(=O)=O)[C@@H](C)CO2	nt	nt	nt	2	nt	1
COc1ccc(N(CC(=O)NCCSc2ccccc2)S(=O)(=O)c2ccccc2)c(OC)c1	-3	-2	-2	88*	-1	-1
Cc1ccc(-c2ccc([C@@H]3[C@H](CO)N4CCCCN(C)C[C@@H]34)cc2)cc1	nt	0	0	-1	nt	1
O=C(Nc1ccccc1F)N1CC(=O)N2[C@H](CO)[C@H](c3ccc(-c4ccccc4)cc3)[C@@H]2C1	nt	9	nt	-1	nt	2
Cc1cccc(N2CCN(C(=O)c3nn(C)c4c3CS(=O)(=O)c3ccccc3-4)CC2)c1C	-2	3	1	36*	-11	-3
CN1CCN(C(=O)C[C@@H]2CC[C@@H]3[C@H](COC[C@@H](O)CN3Cc3ccc4c(c3)OCO4)O2)CC1	nt	3	10	100*	-4	-3
CN1CCN(c2ccc([N+](=O)[O-])c(-n3nc(-c4ccccc4)c4ccccc4c3=O)c2)CC1	-2	nt	2	nt	80*	nt
COc1cccc(C(=O)CN2C3=NCCCN3c3ccccc32)c1	-10	nt	-1	nt	134*	nt
O=C1C2C=C(Br)[C@H](C[C@@H]2OCCCCCCO)[C@@]12CO2	nt	5	-6	1	nt	0
COCCNC(=O)C1CCCN(C(=O)c2cc(C)n(C(C)(C)C)n2)CC1 (stereo not drawn)	-1	-2	5	-2	-7	-4
C[C@H]1CN([C@@H](C)CO)C(=O)c2cc(NS(=O)(=O)c3ccccc3)ccc2O[C@H]1CN(C)Cc1ccc2c(c1)OCO2	nt	2	0	1	25	1
CN1C(=O)c2cc(NC(=O)C3CCCC3)ccc2OC[C@H]2O[C@H](CC(=O)O)CC[C@H]21	nt	-6	3	-10	-10	-2
COc1ccc2c3c([nH]c2c1)[C@H](CO)N(C(=O)Nc1cccc(F)c1)CC31CN(S(=O)(=O)c2ccccc2)C1	nt	nt	nt	79*	nt	3
O=C(C1CCOCC1)N1CC[C@@H]2[C@H](CO)Nc3ccc(Br)cc3[C@@H]21	nt	-2	-12	-3	19	0
Cc1sc2nc(CN3CCN(S(=O)(=O)c4cccc5nonc45)CC3)[nH]c(=O)c2c1C	1	nt	1	nt	93*	nt
CC(C)NC(=O)Nc1ccc2c(c1)C(=O)N([C@@H](C)CO)C[C@H](C)[C@@H](CN(C)Cc1ccc(C(=O)O)cc1)O2	nt	3	-1	-4	4	3
CCCNC(=O)N1CC2(CCN(C(=O)c3cccnc3)CC2)c2c([nH]c3cc(OC)ccc23)[C@@H]1CO	nt	-1	nt	-5	nt	-1
C[C@@H]1CN([C@@H](C)CO)C(=O)c2cccc(NC(=O)c3ccncc3)c2O[C@@H]1CN(C)S(=O)(=O)c1ccc(Cl)cc1	nt	1	4	?	73*	-1
COc1ccccc1NC(=O)N1C[C@H](O)COC[C@H]2O[C@H](CC(=O)NCc3ccccc3)CC[C@@H]21	nt	-1	0	2	0	-2
Cc1cnc(C(=O)OCC(=O)NC2CCCCCCC2)cn1	5	4	nt	-9	nt	-3
CC(C)NC(=O)N(C)C[C@H]1Oc2ccc(NC(=O)CCCN(C)C)cc2C(=O)N([C@@H](C)CO)C[C@H]1C	nt	2	55	1	2	1
C=CCOC(=O)C1=C(C)NC(=O)NC1C1CC=CCC1 (stereo not drawn)	9	nt	nt	nt	117*	nt
Cc1ccc(CNC(=O)c2cc(-c3ccccc3)n(Cc3cc(C)no3)n2)cc1	-4	-2	1	5	37	3
C[C@@H]1CN([C@H](C)CO)C(=O)c2cc(NC(=O)Nc3cccc4ccccc34)ccc2O[C@@H](C)CCCCO[C@@H]1CN(C)Cc1ccc(C(F)(F)F)cc1	nt	nt	1	72*	nt	-1
C[C@H]1CN([C@@H](C)CO)C(=O)c2cc(C#CC3CCCCC3)cnc2O[C@H]1CN(C)S(=O)(=O)c1ccc(F)cc1	nt	2	-1	72*!	-131	2
SMILES	PDI inh	ERp5 block	Cneo AK release	DENV2 CPE	Statin myotox sup	F508del corr
CC(C)C(=O)N(c1ccc2oc(=O)sc2c1)S(=O)(=O)c1ccccc1	-2	2	4	2	106*	6
Cc1noc(C)c1S(=O)(=O)Nc1ccc2c(c1)C(=O)N([C@H](C)CO)C[C@H](C)[C@H](CN(C)Cc1ccc3c(c1)OCO3)OCCCC[C@@H](C)O2	nt	-3	4	0	nt	3
C[C@@H]1CN([C@H](C)CO)C(=O)c2cccc(NC(=O)Nc3ccc(C(F)(F)F)cc3)c2O[C@H]1CN(C)S(C)(=O)=O	nt	-3	-5	-7	2	1
COc1ccc(CN2C[C@@H](CO)O[C@@H](n3cnc4c(NCc5ccc(F)cc5)ncnc43)C2)cc1	-6	3	0	-1	81*	-2
Cc1cc(C(=O)N/N=C/c2ccc3c(c2)OCO3)c2ccccc2n1	-4	7	nt	1	nt	19*
COc1ccc(S(=O)(=O)Nc2ccc3c(c2)C(=O)N([C@H](C)CO)C[C@@H](C)[C@@H](CN(C)C(=O)Nc2ccc(C(F)(F)F)cc2)OCCCC[C@@H](C)O3)cc1	nt	-1	-4	53*	nt	-1
Nc1ccccc1SC(CC(=O)c1ccccc1)c1ccc([N+](=O)[O-])cc1 (stereo not drawn)	0	3	-2	-1	19	-3
C[C@@H]1CN([C@@H](C)CO)C(=O)Cc2cc(NS(=O)(=O)c3ccc(Cl)cc3)ccc2O[C@H]1CN(C)Cc1ccc2c(c1)OCO2	nt	8	2	-9	99*	-1
C[C@H](CO)N1C[C@H](C)[C@H](CN(C)Cc2ccc(-c3ccccc3)cc2)Oc2c(NC(=O)c3ccncc3)cccc2C1=O	nt	1	111*	5	-20	-3
CC1=NCCN1CCNC(=O)Nc1ccc(C(C)(C)C)cc1	2	1	0	24*	nt	-2
CC(C)C(=O)Nc1ccc2c(c1)C(=O)N(C)[C@@H]1CC[C@H](CC(=O)O)O[C@@H]1CO2	nt	-2	-5	-14	11	-1
CCOC(=O)c1c(C)[nH]c(C(=O)N/N=C\c2ccccc2O)c1C	4	8	-1	-18	nt	21*
